Activity calls are given as the source filed them.
Experiments:
Paracentrotus lividus [1] = assay: Induction of microtubule destabilization activity in sea urchin free-swimming blastulae assessed as embryo spinning measured after 0.25 to 20 hrs; conditions: Blastula
Method in brief: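 Free-swimming blastulae just after hatching (8–10 h post-fertilisation) were cultured in filtered seawater at room temperature. They were treated with 2-fold decreasing concentrations (DMSO stock diluted 10-fold in EtOH; final DMSO ≤0.05%, EtOH ≤1%). Spinning and lack of forward movement were observed by light microscopy after 15 min to 20 h. The value is the effective threshold concentration, from duplicate measurements.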

Paracentrotus lividus [2] = assay: Induction of microtubule destabilization in sea urchin embryo assessed as cleavage alteration exposed 8 to 20 mins after fertilization and 45 to 55 mins before first mitotic cycle completion measured 2.5 to 5.5 hrs after fertilization
Method in brief: (§1)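 Gametes were obtained by intracoelomic injection of 0.5 M KCl, and eggs were fertilised in filtered seawater. Embryos were cultured at room temperature with paddle agitation (60 rpm), as a monolayer at up to 2000 embryos/mL. Eggs were exposed 8–20 min post-fertilisation to 2-fold decreasing concentrations (10 mM DMSO stock diluted 10-fold in EtOH). Cleavage was scored microscopically at 2.5–5.5 h. The read-out was the threshold concentration, in duplicate.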

Paracentrotus lividus [3] = assay: Induction of microtubule destabilization in sea urchin embryo assessed as cleavage arrest exposed for 8 to 20 mins after fertilization and 45 to 55 mins before first mitotic cycle completion measured 2.5 to 5.5 hrs after fertilization; method in brief: as §1
[4] = Growth inhibition of human NCI60 cells at 10 uM incubated for 48 hrs by sulforhodamine B assay relative to control; type: functional; conditions: NCI60, 48 h, read-out: GI
Method in brief: (§2)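 NCI Developmental Therapeutics Program panel of sixty human tumour cell lines. Compounds were screened first at a single 10 μM dose (percent growth inhibition), and dose-response curves were run for active ligands. GI50 is the concentration giving 50% growth inhibition, reported as the mean across the 60 lines.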

[5] = Growth inhibition of human NCI60 cells incubated for 48 hrs by sulforhodamine B assay; type: functional; conditions: NCI60, 48 h; method in brief: as §2
Paracentrotus lividus [6] = assay: Induction of microtubule destabilization in sea urchin embryo assessed as formation of tuberculate eggs for 8 to 20 mins after fertilization and 45 to 55 mins before first mitotic cycle completion measured 2.5 to 5.5 hrs after fertilization
Method in brief: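 Sea urchin gametes were obtained by intracoelomic 0.5 M KCl injection, and embryos were cultured in filtered seawater at room temperature at up to 2000 embryos/mL. Fertilised eggs were exposed to 2-fold decreasing concentrations from 10 mM DMSO stocks diluted 10-fold in 96% EtOH. Final DMSO was kept ≤0.05% and EtOH ≤1%. Microscopic scoring gave the EC, the threshold causing 100% cleavage alteration, in duplicate.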

Paracentrotus lividus [7] = assay: Induction of microtubule destabilization in sea urchin embryo assessed as developmental retardation at later stages of development
Paracentrotus lividus [8] = assay: Induction of microtubule destabilization in sea urchin embryo assessed as alteration at later stages of development
[9] = Toxicity in sea urchin embryo assessed as induction of embryo disintegration at early pluteus stage; conditions: paracentrotus lividus
[10] = Toxicity in sea urchin embryo assessed as induction of embryo death at early pluteus stage; conditions: paracentrotus lividus

Compound | EC (Paracentrotus lividus [1]) | EC (Paracentrotus lividus [2]) | EC (Paracentrotus lividus [3]) | inhibition of growth at 10 µM [4] | GI50 [5] | Activity (Paracentrotus lividus [6]) | Activity (Paracentrotus lividus [7]) | Activity (Paracentrotus lividus [8]) | Activity [9] | Activity [10]
Cc1ccc(C(=O)c2sc3nc4c(cc3c2N)CCCC4)c(C)c1 | > 5 µM | 0.05 µM | 0.2 µM | 78.9% | 0.28 µM | Active | – | – | – | –
COc1ccc(C(=O)c2sc3nc(-c4ccccc4OC)ccc3c2N)cc1OC | – | – | – | 43.5% | 7.94 µM | – | – | – | – | –
COc1ccc(C(=O)c2sc3nc4c(cc3c2N)CCCC4)cc1OC | > 5 µM | 0.5 µM | 4 µM | 60.5% | 3.24 µM | Active | – | – | – | –
COc1ccc(C(=O)c2sc3nc4c(cc3c2N)N2CCC4CC2)cc1OC | > 4 µM | > 4 µM | > 4 µM | 11.7% | – | – | Active | Active | – | –
Nc1c(C(=O)c2ccc(Cl)cc2)sc2nc(-c3cccs3)ccc12 | > 4 µM | > 4 µM | > 4 µM | – | – | – | – | – | Toxic | Toxic
COc1ccc(C(=O)c2cc(OC)c(OC)c(OC)c2)cc1O [PHENSTATIN] | 0.5 µM | 0.01 µM | 0.05 µM | – | 0.06 µM | – | – | – | – | –
Nc1c(C(=O)c2ccc(Br)cc2)sc2nc3c(cc12)CCC3 | > 4 µM | 1 µM | > 4 µM | 19.3% | – | – | – | – | – | –
Cc1ccc(C(=O)c2sc3nc4c(cc3c2N)CCCC4)cc1 | > 4 µM | 0.02 µM | 2 µM | 16.4% | – | Active | – | – | – | –
Cc1cccc(NC(=O)c2sc3nc4c(cc3c2N)CCC4)c1C | 5 µM | 0.05 µM | 0.5 µM | – | – | – | – | – | – | –
COc1ccc(C(=O)c2sc3nc(C)cc(C)c3c2N)cc1OC | > 4 µM | > 4 µM | > 4 µM | 14.2% | – | – | – | – | – | –
Nc1c(C(=O)c2ccc3c(c2)OCO3)sc2nc(-c3ccncc3)ccc12 | > 4 µM | > 4 µM | > 4 µM | – | – | – | Active | Active | – | –
COc1ccc(C(=O)c2sc3nc(-c4ccncc4)ccc3c2N)cc1OC | > 4 µM | 4 µM | > 4 µM | 17.1% | – | – | – | – | – | –
Cc1ccc2c(N)c(C(=O)c3ccc(Cl)cc3)sc2n1 | > 4 µM | 0.5 µM | > 4 µM | 18.4% | – | – | – | – | – | –
Nc1c(C(=O)c2ccccc2)sc2nc3c(cc12)N1CCC3CC1 | > 4 µM | > 4 µM | > 4 µM | 7.3% | – | – | – | – | – | –
Nc1c(C(=O)c2ccccc2)sc2nc3c(cc12)CCCC3 | 0.5 µM | 0.02 µM | 0.2 µM | – | – | – | – | – | – | –
COc1ccc(C(=O)c2sc3nc4c(c(-c5ccccc5)c3c2N)CCCC4)cc1OC | > 4 µM | > 4 µM | > 4 µM | – | – | – | Active | Active | – | –
Cc1cc(C)c2c(N)c(C(=O)c3ccc(Br)cc3)sc2n1 | > 4 µM | > 4 µM | > 4 µM | – | – | – | – | – | – | –
COc1ccc(C(=O)c2sc3nc(N)c(C#N)cc3c2N)cc1OC | > 4 µM | 4 µM | > 4 µM | 4.6% | – | – | – | – | – | –
CN1CCc2nc3sc(C(=O)c4ccccc4)c(N)c3cc2C1 | > 4 µM | 4 µM | > 4 µM | 13.3% | – | – | Active | Active | – | –
COc1ccc(C(=O)c2sc3nc(-c4cccs4)ccc3c2N)cc1OC | > 4 µM | 4 µM | > 4 µM | 52.6% | 6.31 µM | – | – | – | Toxic | Toxic
Nc1c(C(=O)Nc2ccccc2)sc2nc3c(cc12)CCCC3 | 0.2 µM | 0.01 µM | 0.05 µM | – | – | – | – | – | – | –

Compound | EC (Paracentrotus lividus [1]) | EC (Paracentrotus lividus [2]) | EC (Paracentrotus lividus [3]) | inhibition of growth at 10 µM [4] | GI50 [5] | Activity (Paracentrotus lividus [6]) | Activity (Paracentrotus lividus [7]) | Activity (Paracentrotus lividus [8]) | Activity [9] | Activity [10]
Nc1c(C(=O)c2ccc3c(c2)OCO3)sc2nc3c(c(C(F)(F)F)c12)CCCC3 | > 4 µM | > 4 µM | > 4 µM | – | – | – | Active | Active | – | –
Cc1cc(C)c2c(N)c(C(=O)c3ccc4c(c3)OCCO4)sc2n1 | > 4 µM | 1 µM | > 4 µM | 2% | – | – | – | – | – | –
Cc1cccc(NC(=O)c2sc3nc4c(cc3c2N)CCCC4)c1C | 0.5 µM | 0.01 µM | 0.1 µM | – | – | – | – | – | – | –
Nc1c(C(=O)c2ccc(Br)cc2)sc2ncccc12 | > 4 µM | 1 µM | > 4 µM | – | – | – | – | – | – | –
N#Cc1cc2c(N)c(C(=O)c3ccc(F)cc3)sc2nc1N | > 4 µM | 4 µM | > 4 µM | – | – | – | – | – | – | –
Nc1c(C(=O)c2ccc(Br)cc2)sc2nc3c(cc12)CCCC3 | > 4 µM | 0.5 µM | > 4 µM | 8.1% | – | – | – | – | – | –
COC(=O)Nc1nc2cc(C(=O)c3cccs3)ccc2[nH]1 [NOCODAZOLE] | 0.1 µM | 0.005 µM | 0.001 µM | – | 0.0389 µM | – | – | – | – | –
N#Cc1cc2c(N)c(C(=O)c3ccc(Cl)cc3)sc2nc1N | > 4 µM | > 4 µM | > 4 µM | 0.5% | – | – | Active | Active | – | –
Nc1c(C(=O)c2ccc(Cl)cc2)sc2nc3c(cc12)CCCC3 | > 4 µM | 0.5 µM | > 4 µM | 7.8% | – | – | – | – | – | –
Cc1ccc(C(=O)c2sc3nc4c(cc3c2N)CCC4)cc1 | > 4 µM | 0.2 µM | > 4 µM | – | – | – | – | – | – | –
Nc1c(C(=O)Nc2cccc(C(F)(F)F)c2)sc2nc3c(cc12)CCCCC3 | > 4 µM | > 4 µM | > 4 µM | – | – | – | – | – | – | –
COc1ccc(C(=O)c2sc3nc(-c4cccs4)ccc3c2N)cc1 | > 4 µM | > 4 µM | > 4 µM | – | – | – | – | – | Toxic | Toxic
COc1ccc(C(=O)c2sc3nc4c(cc3c2N)CCCC4)cc1 | > 5 µM | 0.5 µM | > 4 µM | – | – | – | – | – | – | –
Nc1c(C(=O)c2ccc(F)cc2)sc2nc3c(cc12)CCCC3 | > 4 µM | 0.2 µM | > 4 µM | 26.7% | – | – | – | – | – | –
COc1ccc(C(=O)c2sc3nc4c(cc3c2N)N2CCC4CC2)cc1 | > 4 µM | > 4 µM | > 4 µM | 11.5% | – | – | Active | Active | – | –
Cc1ccc(C(=O)c2sc3nc(C)ccc3c2N)cc1 | > 10 µM | 1 µM | 4 µM | – | – | Active | – | – | – | –
COc1ccc(C(=O)c2sc3nc4c(c(-c5ccncc5)c3c2N)CCCC4)cc1OC | > 4 µM | > 4 µM | > 4 µM | – | – | – | Active | Active | – | –
Nc1c(C(=O)Nc2ccccc2)sc2nc3c(cc12)CCCCC3 | 0.2 µM | 0.01 µM | 0.04 µM | – | – | – | – | – | – | –
COc1ccccc1-c1ccc2c(N)c(C(=O)c3ccc4c(c3)OCO4)sc2n1 | > 4 µM | > 4 µM | > 4 µM | 37.4% | 5.13 µM | – | Active | Active | – | –
Nc1c(C(=O)c2ccc3c(c2)OCO3)sc2nc3c(cc12)CCCC3 | > 5 µM | 0.025 µM | 0.5 µM | – | – | Active | – | – | – | –

From ChEMBL document CHEMBL3872268, “3-Amino-thieno[2,3-b]pyridines as microtubule-destabilising agents: Molecular modelling and biological evaluation in the sea urchin embryo and human cancer cells” (Bioorg Med Chem, 2017)
